# Laboratory results from ChEMBL document CHEMBL3856196, “3-(Benzodioxan-2-ylmethoxy)-2,6-difluorobenzamides bearing hydrophobic substituents at the 7-position of the benzodioxane nucleus potently inhibit methicillin-resistant Sa and Mtb cell division” (Eur J Med Chem, 2016).
# The source made the active and inactive calls. The rule behind the calls is not given here.
# Experiments:
# [1] = target: T1, Cell division protein FtsZ (Staphylococcus aureus) (UniProt P0A031); assay: Inhibition of Staphylococcus aureus FtsZ assessed as increase in cell volume at 1 ug/ml after overnight incubation by phase-contrast light microscopic analysis
# T1 sequence (whole entry): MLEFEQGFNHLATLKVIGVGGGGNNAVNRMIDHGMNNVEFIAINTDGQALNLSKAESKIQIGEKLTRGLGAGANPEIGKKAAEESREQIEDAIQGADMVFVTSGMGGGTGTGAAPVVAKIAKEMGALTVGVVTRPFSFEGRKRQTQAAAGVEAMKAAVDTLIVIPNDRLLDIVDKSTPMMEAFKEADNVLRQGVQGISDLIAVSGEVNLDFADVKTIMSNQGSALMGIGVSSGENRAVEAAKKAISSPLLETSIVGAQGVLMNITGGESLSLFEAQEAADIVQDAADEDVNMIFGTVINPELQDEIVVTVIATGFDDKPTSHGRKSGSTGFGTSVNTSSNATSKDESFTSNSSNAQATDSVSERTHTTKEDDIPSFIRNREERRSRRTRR
# Method in brief: (§1)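 S. aureus grown overnight with compound at levels starting from the previously determined MIC. Untreated cultures served as negative control. Examined by phase-contrast microscopy at 630×.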
# Staphylococcus aureus [2] = assay: Antibacterial activity against […] Staphylococcus aureus ATCC 29213 after 16 hrs by spectrophotometric analysis; assay type: functional; details: ATCC 29213, 16 h
# [3] = Cytotoxicity against human MRC5 cells assessed as reduction in cell viability after 24 hrs by MTT assay; assay type: toxicity, cell-based; details: mrc5, 24 h
# Method in brief: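 MRC-5 lung fibroblasts (DMEM, 10% heat-inactivated calf serum, 37 °C, 5% CO₂) at 10⁴ cells/well were exposed 24 h to twofold serial dilutions in DMEM. Then 1 mg/ml MTT in serum-free DMEM for 3 h, DMSO solubilisation, A570. Cytotoxicity % = 100 − (sample OD/untreated OD) × 100; TD₅₀/TD₉₀ are concentrations cutting viability 50/90%.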
# [4] = target: T1, Cell division protein FtsZ (Staphylococcus aureus); assay: Inhibition of Staphylococcus aureus FtsZ assessed as bacterial swelling at 1 ug/ml after overnight incubation by phase-contrast light microscopic analysis; method in brief: as §1
# [5] = target: T1, Cell division protein FtsZ (Staphylococcus aureus); assay: Inhibition of Staphylococcus aureus FtsZ assessed as cellular desegregation at 1 ug/ml after overnight incubation by phase-contrast light microscopic analysis; method in brief: as §1
# [6] = Therapeutic index, ratio of TD90 for human MRC5 cells to MBC for […] Staphylococcus aureus ATCC 29213; assay type: cell-based; details: read-out: TI
# Method in brief: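 Ratio of TD₉₀ (MTT assay on MRC-5, 24 h exposure) to MBC against MRSA ATCC 29213 (LB tube assay, wash-out and overnight regrowth by OD600).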
# [7] = target: T1, Cell division protein FtsZ (Staphylococcus aureus); assay: Inhibition of Staphylococcus aureus FtsZ assessed as cellular desegregation at 1 ug/ml after 16 hrs by transmission electron microscopic analysis
# Method in brief: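 S. aureus at 10⁹ cells/ml grown 16 h at 37 °C with compound, untreated control included. Cells were pelleted at 3100 × g for 5 min, fixed in 2.5% glutaraldehyde in 0.1 M Na cacodylate pH 7.4 for 1 h at 4 °C, post-fixed in 1% OsO₄ for 1 h at 4 °C, and examined by TEM for septum and ultrastructure.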
# Staphylococcus aureus [8] = assay: Antibacterial activity against methicillin-susceptible Staphylococcus aureus clinical isolates after 24 hrs by CLSI […] broth microdilution method; assay type: functional; details: for MBC: read-out: MBC99.9
# Method in brief: (§2)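 CLSI broth microdilution on clinical isolates. Log-phase bacteria in saline at 1–2 × 10⁵ CFU/mL were mixed with compounds diluted in LB, final 0.097–100 μg/mL, for 24 h at 37 °C. MIC is the lowest concentration with total growth inhibition. For MBC, clear wells were plated on sheep-blood agar for 18 h; >99.9% kill versus untreated control. Triplicate.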
# Enterococcus faecalis [9] = assay: Antibacterial activity against vancomycin-resistant Enterococcus faecalis clinical isolates after 24 hrs by CLSI […] broth microdilution method; assay type: functional; details: for MBC: read-out: MBC99.9; method in brief: as §2
# [10] = test system: Mycobacterium tuberculosis; assay: Antitubercular activity against Mycobacterium tuberculosis H37Rv by Alamar blue assay; assay type: functional
# Method in brief: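 M. tuberculosis in 7H9 medium with ADC and 0.05% Tween 80; MIC by microplate Alamar Blue assay.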
# Enterococcus faecalis [11] = assay: Antibacterial activity against vancomycin-susceptible Enterococcus faecalis clinical isolates after 24 hrs by CLSI […] broth microdilution method; assay type: functional; details: for MBC: read-out: MBC99.9; method in brief: as §2
# Staphylococcus aureus [12] = assay: Antibacterial activity against methicillin-resistant Staphylococcus aureus clinical isolates after 24 hrs by CLSI […] broth microdilution method; assay type: functional; details: for MBC: read-out: MBC99.9; method in brief: as §2
# [13] = target: T1, Cell division protein FtsZ (Staphylococcus aureus); assay: Inhibition of Staphylococcus aureus FtsZ assessed as bacterial swelling at 0.5 ug/ml after overnight incubation by phase-contrast light microscopic analysis; method in brief: as §1
# [14] = target: T1, Cell division protein FtsZ (Staphylococcus aureus); assay: Inhibition of Staphylococcus aureus FtsZ assessed as increase in cell volume at 0.5 ug/ml after overnight incubation by phase-contrast light microscopic analysis; method in brief: as §1
# [15] = target: T1, Cell division protein FtsZ (Staphylococcus aureus); assay: Inhibition of Staphylococcus aureus FtsZ assessed as cellular desegregation at 0.5 ug/ml after overnight incubation by phase-contrast light microscopic analysis; method in brief: as §1
compound,measurement,setting,value
COC(=O)c1ccc2c(c1)OC(COc1ccc(F)c(C(N)=O)c1F)CO2 (stereo not given),inhibition,[1],Active
same,MBC,Staphylococcus aureus [2],0.625 µg/mL
same,MIC,Staphylococcus aureus [2],0.625 µg/mL
same,TD90,[3],> 1280 µg/mL
same,inhibition,[4],Active
same,inhibition,[5],Active
same,selectivity ratio,[6],> 1280
same,inhibition,[7],Active
NC(=O)c1c(F)ccc(OCC2COc3cc(Cl)c(Cl)cc3O2)c1F (stereo not given),MBC,Staphylococcus aureus [2],5 µg/mL
same,MIC,Staphylococcus aureus [2],2.5 µg/mL
same,MIC90,Staphylococcus aureus [8],3.12 µg/mL
same,MBC,Staphylococcus aureus [8],6.25 µg/mL
same,MIC90,Enterococcus faecalis [9],12.5 µg/mL
same,MBC,Enterococcus faecalis [9],50 µg/mL
same,MIC,[10],16 µg/mL
same,MIC90,Enterococcus faecalis [11],6.25 µg/mL
same,MBC,Enterococcus faecalis [11],50 µg/mL
same,MIC90,Staphylococcus aureus [12],3.12 µg/mL
same,MBC,Staphylococcus aureus [12],6.25 µg/mL
NC(=O)c1c(F)ccc(OCc2ccc3c(c2)OCCO3)c1F,MBC,Staphylococcus aureus [2],100 µg/mL
same,MIC,Staphylococcus aureus [2],100 µg/mL
NC(=O)c1c(F)ccc(OCC2COc3ccc(I)cc3O2)c1F (stereo not given),MBC,Staphylococcus aureus [2],0.625 µg/mL
same,MIC,Staphylococcus aureus [2],0.313 µg/mL
same,TD90,[3],> 800 µg/mL
same,MIC90,Staphylococcus aureus [8],0.78 µg/mL
same,MBC,Staphylococcus aureus [8],3.12 µg/mL
same,MIC90,Enterococcus faecalis [9],6.25 µg/mL
same,MBC,Enterococcus faecalis [9],25 µg/mL
same,MIC90,Enterococcus faecalis [11],6.25 µg/mL
same,MBC,Enterococcus faecalis [11],12.5 µg/mL
same,selectivity ratio,[6],> 1280
same,MIC90,Staphylococcus aureus [12],0.39 µg/mL
same,MBC,Staphylococcus aureus [12],1.56 µg/mL
NC(=O)c1c(F)ccc(OCC2COc3ccc(C(F)(F)F)cc3O2)c1F (stereo not given),MBC,Staphylococcus aureus [2],2.5 µg/mL
same,MIC,Staphylococcus aureus [2],2.5 µg/mL
NC(=O)c1c(F)ccc(OCC2CCc3ccccc3O2)c1F (stereo not given),MBC,Staphylococcus aureus [2],5 µg/mL
same,MIC,Staphylococcus aureus [2],5 µg/mL
C#Cc1ccc2c(c1)OC(COc1ccc(F)c(C(N)=O)c1F)CO2 (stereo not given),MBC,Staphylococcus aureus [2],0.625 µg/mL
same,MIC,Staphylococcus aureus [2],0.313 µg/mL
same,TD90,[3],400 µg/mL
same,selectivity ratio,[6],640
same,inhibition,[13],Active
same,inhibition,[14],Active
same,inhibition,[15],Active
NC(=O)c1c(F)ccc(OCC2COc3ccc(N)cc3O2)c1F (stereo not given),MBC,Staphylococcus aureus [2],100 µg/mL
same,MIC,Staphylococcus aureus [2],100 µg/mL
NC(=O)c1ccc2c(c1)OC(COc1ccc(F)c(C(N)=O)c1F)CO2 (stereo not given),MIC,Staphylococcus aureus [2],> 100 µg/mL
NC(=O)c1c(F)ccc(OCC2COc3ccccc3C2)c1F (stereo not given),MBC,Staphylococcus aureus [2],100 µg/mL
same,MIC,Staphylococcus aureus [2],100 µg/mL
CS(=O)(=O)Nc1ccc2c(c1)OC(COc1ccc(F)c(C(N)=O)c1F)CO2 (stereo not given),MIC,Staphylococcus aureus [2],> 100 µg/mL
